Reference: ChEMBL document CHEMBL1275598, “In vitro activity of ceftaroline against community-associated methicillin-resistant, vancomycin-intermediate, vancomycin-resistant, and daptomycin-nonsusceptible Staphylococcus aureus isolates” (2010)
≈ marks a conversion by molar mass, not a printed value.

Experiments:
Type in all cases: functional
Staphylococcus aureus [1] = test: Antimicrobial activity against daptomycin-nonsusceptible Staphylococcus aureus assessed as susceptible isolates by microdilution method
Method in brief: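 MICs by CLSI broth microdilution in cation-adjusted Mueller-Hinton broth, read visually as the lowest concentration with no visible growth. Percentages of susceptible or resistant isolates assigned using CLSI breakpoints. Isolates: CA-MRSA (n = 92, positive within 48 h of admission) and DNSSA (n = 7, blood).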

Staphylococcus aureus [2] = test: Antimicrobial activity against vancomycin resistant Staphylococcus aureus VRS-8 expressing SCCmec element by microdilution method
Method in brief: (§1)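 Broth microdilution per CLSI in cation-adjusted Mueller-Hinton broth. Antibiotic powders were reconstituted per CLSI. The MIC was read visually as the lowest drug concentration with no visible growth. S. aureus ATCC 29213 and E. faecalis ATCC 29212 served as control strains. VISA and VRSA isolates came from the NARSA program.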

Staphylococcus aureus [3] = test: Antimicrobial activity against vancomycin intermediate Staphylococcus aureus NRS-403 expressing SCCmec type 2 element by microdilution method
Method in brief: (§2)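 MIC by broth microdilution in cation-adjusted Mueller-Hinton broth, following CLSI guidelines; antibiotic powders reconstituted per CLSI. Read visually as the lowest drug concentration well with no visible growth. S. aureus ATCC 29213 and E. faecalis ATCC 29212 served as control strains. CA-MRSA: hospital patients culture-positive within 48 h of admission. DNSSA: patient blood isolates. VISA: obtained from the NARSA program.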

Staphylococcus aureus [4] = test: Antimicrobial activity against community-acquired methicillin-resistant Staphylococcus aureus by microdilution method; method in brief: as §2
Staphylococcus aureus [5] = test: Antimicrobial activity against vancomycin intermediate Staphylococcus aureus NRS-26 expressing SCCmec type 2 element by microdilution method; method in brief: as §2
Staphylococcus aureus [6] = test: Antimicrobial activity against vancomycin-intermediate Staphylococcus aureus assessed as susceptible isolates by microdilution method
Method in brief: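 CLSI broth microdilution in cation-adjusted Mueller-Hinton broth. MIC is the lowest concentration well with no visible growth, read by eye. Isolates were classed susceptible from CLSI breakpoints. S. aureus ATCC 29213 and E. faecalis ATCC 29212 were used as MIC control strains.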

Staphylococcus aureus [7] = test: Antimicrobial activity against vancomycin intermediate Staphylococcus aureus NRS-22 expressing SCCmec type 2 element by microdilution method; method in brief: as §2
Staphylococcus aureus [8] = test: Antimicrobial activity against vancomycin-intermediate Staphylococcus aureus by microdilution method; method in brief: as §1
Staphylococcus aureus [9] = test: Bactericidal activity against daptomycin-nonsusceptible Staphylococcus aureus assessed as antibiotic concentration that reduced the number of viable cells by =>99.9% by colony count method
Method in brief: (§3)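 MBC per CLSI guidelines. It was taken as the antibiotic concentration giving ≥99.9% reduction in viable cells, based on colony counts from the growth control well and rejection values from Pearson's tables.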

Staphylococcus aureus [10] = test: Antimicrobial activity against vancomycin intermediate Staphylococcus aureus NRS-118 expressing SCCmec type 1 element by microdilution method; method in brief: as §2
Staphylococcus aureus [11] = test: Antimicrobial activity against vancomycin intermediate Staphylococcus aureus NRS-68 expressing SCCmec type 2 element by microdilution method; method in brief: as §2
Staphylococcus aureus [12] = test: Antimicrobial activity against vancomycin intermediate Staphylococcus aureus NRS-17 expressing SCCmec type 2 element by microdilution method; method in brief: as §2
Staphylococcus aureus [13] = test: Antimicrobial activity against vancomycin intermediate Staphylococcus aureus NRS-402 expressing SCCmec type 2 element by microdilution method; method in brief: as §2
Staphylococcus aureus [14] = test: Antimicrobial activity against vancomycin intermediate Staphylococcus aureus NRS-19 expressing SCCmec type 2 element by microdilution method; method in brief: as §2
Staphylococcus aureus [15] = test: Antimicrobial activity against vancomycin resistant Staphylococcus aureus VRS-9 expressing SCCmec type 2 element by microdilution method; method in brief: as §1
Staphylococcus aureus [16] = test: Antimicrobial activity against vancomycin intermediate Staphylococcus aureus NRS-27 expressing SCCmec type 2 element by microdilution method; method in brief: as §2
Staphylococcus aureus [17] = test: Antimicrobial activity against vancomycin-resistant Staphylococcus aureus by microdilution method; method in brief: as §1
Staphylococcus aureus [18] = test: Antimicrobial activity against vancomycin resistant Staphylococcus aureus VRS-7 expressing SCCmec element by microdilution method; method in brief: as §1
Staphylococcus aureus [19] = test: Antimicrobial activity against daptomycin-nonsusceptible Staphylococcus aureus by microdilution method; method in brief: as §2
Staphylococcus aureus [20] = test: Antimicrobial activity against vancomycin intermediate Staphylococcus aureus NRS-73 expressing SCCmec type 4d element by microdilution method; method in brief: as §2
Staphylococcus aureus [21] = test: Bactericidal activity against vancomycin-intermediate Staphylococcus aureus assessed as antibiotic concentration that reduced the number of viable cells by =>99.9% by colony count method; method in brief: as §3
Staphylococcus aureus [22] = test: Bactericidal activity against community-acquired methicillin-resistant Staphylococcus aureus assessed as antibiotic concentration that reduced the number of viable cells by =>99.9% by colony count method; conditions: Staphylococcus aureus
Method in brief: (§4)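 MBC per CLSI following microdilution in cation-adjusted Mueller-Hinton broth. Defined as the concentration giving ≥99.9% reduction in viable cells, judged from colony counts of the growth control well against Pearson rejection-value tables. CA-MRSA isolates were hospital patients' isolates with positive MRSA culture within 48 h of admission.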

Staphylococcus aureus [23] = test: Bactericidal activity against vancomycin-resistant Staphylococcus aureus assessed as antibiotic concentration that reduced the number of viable cells by =>99.9% by colony count method; conditions: Staphylococcus aureus; method in brief: as §4

Question: What does the source list for CC(=O)NC[C@H]1CN(c2ccc(N3CCOCC3)c(F)c2)C(=O)O1 [LINEZOLID]?
Answer: Activity (Staphylococcus aureus [1]): 100%; MIC (Staphylococcus aureus [2]): 1 µg/mL (≈ 2.96 µM); MIC (Staphylococcus aureus [3]): 1 µg/mL (≈ 2.96 µM); MIC50 (Staphylococcus aureus [4]): 2 µg/mL (≈ 5.93 µM); MIC90 (Staphylococcus aureus [4]): 2 µg/mL (≈ 5.93 µM); MIC (Staphylococcus aureus [5]): 1 µg/mL (≈ 2.96 µM); Activity (Staphylococcus aureus [6]): 100%; MIC (Staphylococcus aureus [7]): 1 µg/mL (≈ 2.96 µM); MIC50 (Staphylococcus aureus [8]): 2 µg/mL (≈ 5.93 µM); MIC90 (Staphylococcus aureus [8]): 2 µg/mL (≈ 5.93 µM); MBC50 (Staphylococcus aureus [9]): >8 µg/mL; MIC (Staphylococcus aureus [10]): 1 µg/mL (≈ 2.96 µM); MIC (Staphylococcus aureus [11]): 1 µg/mL (≈ 2.96 µM); MIC (Staphylococcus aureus [12]): 1 µg/mL (≈ 2.96 µM); MIC (Staphylococcus aureus [13]): 0.5 µg/mL (≈ 1.48 µM); MIC (Staphylococcus aureus [14]): 1 µg/mL (≈ 2.96 µM); MIC (Staphylococcus aureus [15]): 1 µg/mL (≈ 2.96 µM); MIC (Staphylococcus aureus [16]): 1 µg/mL (≈ 2.96 µM); MIC50 (Staphylococcus aureus [17]): 2 µg/mL (≈ 5.93 µM); MIC90 (Staphylococcus aureus [17]): 2 µg/mL (≈ 5.93 µM); MIC (Staphylococcus aureus [18]): 1 µg/mL (≈ 2.96 µM); MIC (Staphylococcus aureus [19]): 1 µg/mL (≈ 2.96 µM); MIC50 (Staphylococcus aureus [19]; Staphylococcus aureus): 2 µg/mL (≈ 5.93 µM); MIC (Staphylococcus aureus [19]; Staphylococcus aureus, read-out: MIC): 1.48 µg/mL (≈ 4.39 µM); MIC (Staphylococcus aureus [20]): 1 µg/mL (≈ 2.96 µM); MBC50 (Staphylococcus aureus [21]): 4 µg/mL (≈ 11.9 µM); MBC90 (Staphylococcus aureus [21]): >8 µg/mL; MBC (Staphylococcus aureus [21]; Staphylococcus aureus): > 1 µg/mL; MBC (Staphylococcus aureus [22]): > 4 µg/mL; MBC (Staphylococcus aureus [23]): > 8 µg/mL
